Assay results taken from ChEMBL document CHEMBL2010643 (Bioorg Med Chem Lett, 2012).
Calls of active or inactive are those of the source. The rule behind the calls is not given here.

Columns and labels:
[1] = biological target: Ribosomal protein S6 kinase beta-1 (Homo sapiens) (UniProt P23443); experiment: Inhibition of S6K1 assessed as residual activity at 1 uM relative to control
[2] = biological target: Proto-oncogene tyrosine-protein kinase Src (Homo sapiens) (UniProt P12931); experiment: Inhibition of Src assessed as residual activity at 1 uM relative to control
[3] = biological target: Angiopoietin-1 receptor (Homo sapiens) (UniProt Q02763); experiment: Inhibition of TIE2 assessed as residual activity at 1 uM relative to control
[4] = biological target: Dual specificity protein kinase TTK (Homo sapiens) (UniProt P33981); experiment: Inhibition of TTK assessed as residual activity at 1 uM relative to control
Method in brief: (§1)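 Radioactivity-based enzymatic kinase assays run across a 124-kinase profiling panel (Dundee), reporting the remaining kinase activity relative to a control.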

[5] = biological target: Serine/threonine-protein kinase STK11 (Homo sapiens) (UniProt Q15831); experiment: Inhibition of LKB1 assessed as residual activity at 10 uM relative to control
[6] = biological target: Serine/threonine-protein kinase 16 (Homo sapiens) (UniProt O75716); experiment: Inhibition of MPSK1 assessed as residual activity at 10 uM relative to control
[7] = biological target: Mitogen-activated protein kinase 14 (Homo sapiens) (UniProt Q16539); experiment: Inhibition of p38alpha MAPK assessed as residual activity at 10 uM relative to control; method in brief: as §1
[8] = biological target: T1, Leucine-rich repeat serine/threonine-protein kinase 2 (Homo sapiens, UniProt Q5S007); experiment: Inhibition of wild-type LRRK2 phosphorylation at Ser910 expressed in HEK293 cells after 90 mins by immunoblot analysis; format: cell-based
Method in brief: (§2)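 HEK293 cells stably expressing wild-type GFP-LRRK2 exposed to DMSO or increasing inhibitor concentrations for 90 min. Lysates immunoblotted for LRRK2 phosphorylated at Ser910 and Ser935 and for total LRRK2.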

[9] = biological target: T1, Leucine-rich repeat serine/threonine-protein kinase 2; experiment: Inhibition of wild-type LRRK2 phosphorylation at Ser935 expressed in HEK293 cells after 90 mins by immunoblot analysis; format: cell-based; method in brief: as §2
[10] = test system: Leucine-rich repeat serine/threonine-protein kinase 2 (Homo sapiens), Q5S007 [A2016T]; experiment: Inhibition of LRRK2 A2016T mutant phosphorylation at Ser935 expressed in HEK293 cells at 1 to 3 uM after 90 mins by immunoblot analysis; format: cell-based
Plasma = experiment: AUClast in Swiss albino mouse plasma at 1 mg/kg, iv; format: ADME, organism-based; parameters: time 0 - last, dose 1 mg/kg, route intravenous; conditions: in vivo
Method in brief: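 Male Swiss Albino mice were given a single dose, either intravenous at 1 mg/kg or oral at 10 mg/kg. AUClast was measured in plasma and in brain. Half-life, plasma clearance, volume of distribution and oral bioavailability were derived from the plasma data.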

[11] = biological target: Protein kinase C alpha type (Homo sapiens) (UniProt P17252); experiment: Inhibition of PKCalpha assessed as residual activity at 10 uM relative to control
[12] = biological target: MAP kinase-activated protein kinase 5 (Homo sapiens) (UniProt Q8IW41); experiment: Inhibition of PRAK assessed as residual activity at 10 uM relative to control
[13] = biological target: Receptor-interacting serine/threonine-protein kinase 2 (Homo sapiens) (UniProt O43353); experiment: Inhibition of RIPK2 assessed as residual activity at 10 uM relative to control
[14] = biological target: Dual specificity protein kinase TTK (Homo sapiens) (UniProt P33981); experiment: Inhibition of TTK assessed as residual activity at 10 uM relative to control; method in brief: as §1
[15] = biological target: Tyrosine-protein kinase ZAP-70 (Homo sapiens) (UniProt P43403); experiment: Inhibition of ZAP70 assessed as residual activity at 10 uM relative to control; method in brief: as §1
[16] = biological target: Tyrosine-protein kinase BTK (Homo sapiens) (UniProt Q06187); experiment: Inhibition of BTK assessed as residual activity at 1 uM relative to control
Method in brief: (§3)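 Standard radioactivity-based enzymatic assays were run across a 124-kinase panel (Dundee profiling), with compound at 1 µM. Kinase activity was expressed relative to control.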

Mus musculus [17] = experiment: Inhibition of LRRK2 phosphorylation at Ser910 in C57BL/6 mouse spleen at 50 mg/kg, po administered for 8 hrs followed by 2 hrs dosing; format: functional, organism-based; parameters: dose 50 mg/kg
Method in brief: (§4)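 Mice were dosed by oral gavage at 10 or 50 mg/kg. Brain, spleen and kidney were collected. Endogenous LRRK2 was resolved by SDS–PAGE and blotted with phospho-specific antibodies to Ser910 and Ser935 and with an antibody to total LRRK2.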

Mus musculus [18] = experiment: Inhibition of LRRK2 phosphorylation at Ser910 in C57BL/6 mouse kidney at 10 mg/kg, po administered for 8 hrs followed by 2 hrs dosing; format: functional, organism-based; parameters: dose 10 mg/kg; method in brief: as §4
Mus musculus [19] = experiment: Inhibition of LRRK2 phosphorylation at Ser910 in C57BL/6 mouse spleen at 10 mg/kg, po administered for 8 hrs followed by 2 hrs dosing; format: functional, organism-based; parameters: dose 10 mg/kg; method in brief: as §4
Mus musculus [20] = experiment: Inhibition of LRRK2 phosphorylation at Ser910 in C57BL/6 mouse brain at 10 to 50 mg/kg, po administered for 8 hrs followed by 2 hrs dosing; format: functional, organism-based; method in brief: as §4
[21] = biological target: Calcium/calmodulin-dependent protein kinase kinase 2 (Homo sapiens) (UniProt Q96RR4); experiment: Inhibition of CAMKKb assessed as residual activity at 10 uM relative to control
[22] = biological target: Eukaryotic elongation factor 2 kinase (Homo sapiens) (UniProt O00418); experiment: Inhibition of EF2K assessed as residual activity at 1 uM relative to control; method in brief: as §3
[23] = biological target: Ephrin type-A receptor 2 (Homo sapiens) (UniProt P29317); experiment: Inhibition of EPH-A2 assessed as residual activity at 1 uM relative to control; method in brief: as §3
[24] = biological target: Insulin receptor-related protein (Homo sapiens) (UniProt P14616); experiment: Inhibition of IRR assessed as residual activity at 1 uM relative to control
[25] = biological target: Serine/threonine-protein kinase STK11 (Homo sapiens) (UniProt Q15831); experiment: Inhibition of LKB1 assessed as residual activity at 1 uM relative to control
[26] = biological target: Maternal embryonic leucine zipper kinase (Homo sapiens) (UniProt Q14680); experiment: Inhibition of MELK assessed as residual activity at 1 uM relative to control
[27] = biological target: Serine/threonine-protein kinase 16 (Homo sapiens) (UniProt O75716); experiment: Inhibition of MPSK1 assessed as residual activity at 1 uM relative to control
[28] = biological target: Serine/threonine-protein kinase PAK 4 (Homo sapiens) (UniProt O96013); experiment: Inhibition of PAK4 assessed as residual activity at 1 uM relative to control
[29] = biological target: Serine/threonine-protein kinase pim-2 (Homo sapiens) (UniProt Q9P1W9); experiment: Inhibition of PIM2 assessed as residual activity at 1 uM relative to control
[30] = biological target: Serine/threonine-protein kinase pim-3 (Homo sapiens) (UniProt Q86V86); experiment: Inhibition of PIM3 assessed as residual activity at 1 uM relative to control
[31] = Inhibition of CK1 assessed as residual activity at 1 uM relative to control
[32] = biological target: Serine/threonine-protein kinase PLK1 (Homo sapiens) (UniProt P53350); experiment: Inhibition of PLK1 assessed as residual activity at 1 uM relative to control
[33] = biological target: Serine/threonine-protein kinase Sgk1 (Homo sapiens) (UniProt O00141); experiment: Inhibition of SGK1 assessed as residual activity at 1 uM relative to control

Sequence of Serine/threonine-protein kinase STK11 (Homo sapiens) (Q15831 whole entry): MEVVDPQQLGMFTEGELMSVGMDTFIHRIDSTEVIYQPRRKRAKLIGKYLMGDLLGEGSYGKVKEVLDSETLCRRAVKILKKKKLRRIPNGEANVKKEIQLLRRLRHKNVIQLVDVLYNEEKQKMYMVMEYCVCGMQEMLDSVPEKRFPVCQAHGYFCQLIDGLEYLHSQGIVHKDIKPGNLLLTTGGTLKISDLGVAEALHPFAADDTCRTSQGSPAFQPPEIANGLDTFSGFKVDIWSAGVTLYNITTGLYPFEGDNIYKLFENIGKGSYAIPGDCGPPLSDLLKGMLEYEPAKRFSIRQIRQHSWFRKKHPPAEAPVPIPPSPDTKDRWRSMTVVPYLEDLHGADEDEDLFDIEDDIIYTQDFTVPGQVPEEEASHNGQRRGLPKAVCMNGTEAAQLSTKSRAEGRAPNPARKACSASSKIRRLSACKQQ
T1 sequence (Q5S007 whole entry): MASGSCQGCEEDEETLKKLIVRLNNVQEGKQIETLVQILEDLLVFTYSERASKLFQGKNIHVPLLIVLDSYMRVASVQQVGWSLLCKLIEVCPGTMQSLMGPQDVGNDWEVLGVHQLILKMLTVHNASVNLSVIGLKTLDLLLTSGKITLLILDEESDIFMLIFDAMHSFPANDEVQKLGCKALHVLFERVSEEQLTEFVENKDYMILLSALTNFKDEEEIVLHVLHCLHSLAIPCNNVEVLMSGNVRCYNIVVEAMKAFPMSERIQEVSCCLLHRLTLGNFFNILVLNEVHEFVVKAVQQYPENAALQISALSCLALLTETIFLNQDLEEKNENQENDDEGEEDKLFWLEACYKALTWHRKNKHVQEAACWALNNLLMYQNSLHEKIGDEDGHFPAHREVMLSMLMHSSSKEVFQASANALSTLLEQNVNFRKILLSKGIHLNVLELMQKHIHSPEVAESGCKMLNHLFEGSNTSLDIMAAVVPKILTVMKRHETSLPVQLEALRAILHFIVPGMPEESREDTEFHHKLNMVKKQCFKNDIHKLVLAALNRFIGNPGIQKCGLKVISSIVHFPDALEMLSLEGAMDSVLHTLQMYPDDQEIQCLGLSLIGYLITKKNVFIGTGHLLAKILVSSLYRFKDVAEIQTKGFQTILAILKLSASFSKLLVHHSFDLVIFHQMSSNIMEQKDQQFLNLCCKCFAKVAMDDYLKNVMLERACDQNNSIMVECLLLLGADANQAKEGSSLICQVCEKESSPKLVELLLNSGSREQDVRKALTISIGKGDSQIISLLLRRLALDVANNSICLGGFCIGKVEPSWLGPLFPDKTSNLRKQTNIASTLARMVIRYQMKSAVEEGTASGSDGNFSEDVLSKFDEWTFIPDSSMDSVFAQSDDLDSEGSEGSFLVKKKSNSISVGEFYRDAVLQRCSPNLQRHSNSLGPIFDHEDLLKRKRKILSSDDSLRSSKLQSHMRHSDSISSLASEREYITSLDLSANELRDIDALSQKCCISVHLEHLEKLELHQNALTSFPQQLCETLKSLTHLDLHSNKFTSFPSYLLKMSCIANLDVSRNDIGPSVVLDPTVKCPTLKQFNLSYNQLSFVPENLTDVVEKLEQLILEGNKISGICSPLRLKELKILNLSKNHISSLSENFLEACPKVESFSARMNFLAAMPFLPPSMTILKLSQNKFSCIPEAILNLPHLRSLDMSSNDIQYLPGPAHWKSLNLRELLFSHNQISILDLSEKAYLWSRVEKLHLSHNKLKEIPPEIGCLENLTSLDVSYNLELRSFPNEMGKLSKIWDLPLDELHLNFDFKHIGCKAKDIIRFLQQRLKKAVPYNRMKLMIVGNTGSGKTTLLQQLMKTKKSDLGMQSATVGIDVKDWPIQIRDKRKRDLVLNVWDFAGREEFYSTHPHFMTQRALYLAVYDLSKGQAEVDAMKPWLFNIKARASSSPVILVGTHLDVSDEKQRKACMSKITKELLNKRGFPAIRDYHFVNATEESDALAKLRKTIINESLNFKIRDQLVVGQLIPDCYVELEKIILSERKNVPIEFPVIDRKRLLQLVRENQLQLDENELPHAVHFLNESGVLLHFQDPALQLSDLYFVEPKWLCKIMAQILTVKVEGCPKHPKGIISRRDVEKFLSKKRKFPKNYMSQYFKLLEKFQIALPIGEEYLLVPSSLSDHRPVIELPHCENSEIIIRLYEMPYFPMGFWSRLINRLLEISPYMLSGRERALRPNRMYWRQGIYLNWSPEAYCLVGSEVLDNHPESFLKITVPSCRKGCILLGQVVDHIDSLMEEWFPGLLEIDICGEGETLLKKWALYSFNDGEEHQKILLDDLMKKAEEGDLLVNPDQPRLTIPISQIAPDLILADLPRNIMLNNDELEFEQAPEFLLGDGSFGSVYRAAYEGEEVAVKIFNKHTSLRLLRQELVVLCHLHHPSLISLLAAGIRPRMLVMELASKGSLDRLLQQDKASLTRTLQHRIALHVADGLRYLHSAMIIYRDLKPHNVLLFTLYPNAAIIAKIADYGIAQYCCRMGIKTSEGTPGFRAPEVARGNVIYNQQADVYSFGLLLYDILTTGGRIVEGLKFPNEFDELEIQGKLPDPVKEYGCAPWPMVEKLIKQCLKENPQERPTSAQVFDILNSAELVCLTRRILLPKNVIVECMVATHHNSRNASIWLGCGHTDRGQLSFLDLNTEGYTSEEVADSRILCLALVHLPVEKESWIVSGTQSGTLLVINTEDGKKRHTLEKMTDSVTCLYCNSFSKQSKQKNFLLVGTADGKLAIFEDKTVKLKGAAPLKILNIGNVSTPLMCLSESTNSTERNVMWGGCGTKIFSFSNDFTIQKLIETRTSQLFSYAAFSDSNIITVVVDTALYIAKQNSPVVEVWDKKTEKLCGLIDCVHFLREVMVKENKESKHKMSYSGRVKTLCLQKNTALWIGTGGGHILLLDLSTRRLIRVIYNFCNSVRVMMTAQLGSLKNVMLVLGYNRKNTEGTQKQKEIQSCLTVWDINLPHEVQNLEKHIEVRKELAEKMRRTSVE
Sequence of Serine/threonine-protein kinase 16 (Homo sapiens) (O75716 whole entry): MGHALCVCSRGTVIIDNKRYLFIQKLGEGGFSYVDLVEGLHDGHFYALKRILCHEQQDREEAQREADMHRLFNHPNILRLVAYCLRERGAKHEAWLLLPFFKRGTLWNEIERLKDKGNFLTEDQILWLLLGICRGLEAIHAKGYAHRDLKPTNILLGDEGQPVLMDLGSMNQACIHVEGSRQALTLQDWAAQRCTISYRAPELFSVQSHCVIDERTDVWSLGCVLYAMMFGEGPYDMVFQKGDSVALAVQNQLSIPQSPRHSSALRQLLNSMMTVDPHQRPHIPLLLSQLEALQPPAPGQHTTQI
Sequence of Dual specificity protein kinase TTK (Homo sapiens) (P33981 whole entry): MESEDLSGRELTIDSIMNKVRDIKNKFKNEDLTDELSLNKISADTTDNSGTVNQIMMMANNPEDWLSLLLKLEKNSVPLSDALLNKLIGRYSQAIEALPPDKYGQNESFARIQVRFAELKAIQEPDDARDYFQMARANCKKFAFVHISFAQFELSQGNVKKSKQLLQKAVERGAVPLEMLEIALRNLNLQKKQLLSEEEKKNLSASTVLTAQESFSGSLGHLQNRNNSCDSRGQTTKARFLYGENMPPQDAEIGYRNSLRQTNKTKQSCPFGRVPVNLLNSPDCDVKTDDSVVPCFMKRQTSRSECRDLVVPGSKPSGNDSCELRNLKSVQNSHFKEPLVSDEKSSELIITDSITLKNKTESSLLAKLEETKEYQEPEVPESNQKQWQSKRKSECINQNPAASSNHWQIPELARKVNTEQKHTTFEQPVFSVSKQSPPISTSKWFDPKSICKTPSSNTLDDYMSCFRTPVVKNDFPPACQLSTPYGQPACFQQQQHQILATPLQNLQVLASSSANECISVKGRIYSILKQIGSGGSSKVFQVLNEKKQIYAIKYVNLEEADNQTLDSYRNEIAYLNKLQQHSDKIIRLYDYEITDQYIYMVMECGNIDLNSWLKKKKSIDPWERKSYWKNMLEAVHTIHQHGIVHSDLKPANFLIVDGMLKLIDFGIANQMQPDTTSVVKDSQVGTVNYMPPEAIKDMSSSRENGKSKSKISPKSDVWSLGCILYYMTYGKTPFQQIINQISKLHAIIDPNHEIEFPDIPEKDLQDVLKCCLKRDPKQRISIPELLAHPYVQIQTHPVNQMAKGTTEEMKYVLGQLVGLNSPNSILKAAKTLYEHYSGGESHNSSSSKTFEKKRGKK
Sequence of Eukaryotic elongation factor 2 kinase (Homo sapiens) (O00418 whole entry): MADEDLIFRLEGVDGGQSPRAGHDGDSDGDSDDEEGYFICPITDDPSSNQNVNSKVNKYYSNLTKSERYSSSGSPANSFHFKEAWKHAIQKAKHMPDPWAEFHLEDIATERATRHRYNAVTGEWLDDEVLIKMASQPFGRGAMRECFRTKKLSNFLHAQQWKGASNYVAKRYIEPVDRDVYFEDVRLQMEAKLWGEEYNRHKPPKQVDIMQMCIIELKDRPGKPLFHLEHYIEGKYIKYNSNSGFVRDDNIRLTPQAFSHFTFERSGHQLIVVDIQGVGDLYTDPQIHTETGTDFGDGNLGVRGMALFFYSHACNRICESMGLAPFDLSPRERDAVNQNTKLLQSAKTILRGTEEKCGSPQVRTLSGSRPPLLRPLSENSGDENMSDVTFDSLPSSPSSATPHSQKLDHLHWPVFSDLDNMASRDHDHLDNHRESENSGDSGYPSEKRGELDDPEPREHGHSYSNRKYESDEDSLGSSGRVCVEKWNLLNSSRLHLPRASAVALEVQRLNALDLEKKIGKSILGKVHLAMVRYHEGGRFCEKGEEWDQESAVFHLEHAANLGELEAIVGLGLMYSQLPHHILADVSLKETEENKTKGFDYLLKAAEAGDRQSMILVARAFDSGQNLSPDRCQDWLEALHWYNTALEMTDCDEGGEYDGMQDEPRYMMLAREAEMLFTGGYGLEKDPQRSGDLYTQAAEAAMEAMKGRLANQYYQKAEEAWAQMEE
Sequence of Leucine-rich repeat serine/threonine-protein kinase 2 (Homo sapiens), Q5S007 [A2016T] (Q5S007 whole entry A2016T): as the sequence (Q5S007 whole entry) above, with A2016T counted along it

Which results are given for `COc1cc(N2CCC(N3CCN(C)CC3)CC2)ccc1Nc1ncc(Cl)c(Nc2ccccc2S(=O)(=O)C(C)C)n1` [TAE-684]?
Activity [1]: 99%; Activity [2]: 44%; Activity [3]: 18%; Activity [4]: 73%; Activity [5]: 77%; Activity [6]: 96%; Activity [7]: 79%; inhibition [8]: Dose-dependent effect; inhibition [9]: Dose-dependent effect; inhibition [10]: Active; AUClast (Plasma): 0.772 µg·h/mL; Activity [11]: 122%; Activity [12]: 110%; Activity [13]: 59%; Activity [14]: 47%; Activity [15]: 129%; Activity [16]: 53%; inhibition (Mus musculus [17]): Active; inhibition (Mus musculus [18]): Active; inhibition (Mus musculus [19]): Active; inhibition (Mus musculus [20]): inactive; Activity [21]: 5%; Activity [22]: 96%; Activity [23]: 70%; Activity [24]: 98%; Activity [25]: 94%; Activity [26]: 71%; Activity [27]: 102%; Activity [28]: 75%; Activity [29]: 91%; Activity [30]: 106%; Activity [31]: 102%; Activity [32]: 38%; Activity [33]: 88%
